Assay outcomes deposited in PubChem BioAssay by several laboratories.
Most compounds without a hit are left out; they make up all but 4.7% or so of the library.
ADAM17 inh: inhibitors of human ADAM17; P78536; recombinant ADAM17, EDANS/DABCYL FRET peptide cleavage; inhibition, % at 6.95 µM; actives 0.83% (n = 370,000); AID 720648;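 active means inhibition above the mean of compounds lying between control limits plus 3 SD, set per campaign, cut at about 8.5% in these data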
Target sequence (P78536 215-824 limits assumed): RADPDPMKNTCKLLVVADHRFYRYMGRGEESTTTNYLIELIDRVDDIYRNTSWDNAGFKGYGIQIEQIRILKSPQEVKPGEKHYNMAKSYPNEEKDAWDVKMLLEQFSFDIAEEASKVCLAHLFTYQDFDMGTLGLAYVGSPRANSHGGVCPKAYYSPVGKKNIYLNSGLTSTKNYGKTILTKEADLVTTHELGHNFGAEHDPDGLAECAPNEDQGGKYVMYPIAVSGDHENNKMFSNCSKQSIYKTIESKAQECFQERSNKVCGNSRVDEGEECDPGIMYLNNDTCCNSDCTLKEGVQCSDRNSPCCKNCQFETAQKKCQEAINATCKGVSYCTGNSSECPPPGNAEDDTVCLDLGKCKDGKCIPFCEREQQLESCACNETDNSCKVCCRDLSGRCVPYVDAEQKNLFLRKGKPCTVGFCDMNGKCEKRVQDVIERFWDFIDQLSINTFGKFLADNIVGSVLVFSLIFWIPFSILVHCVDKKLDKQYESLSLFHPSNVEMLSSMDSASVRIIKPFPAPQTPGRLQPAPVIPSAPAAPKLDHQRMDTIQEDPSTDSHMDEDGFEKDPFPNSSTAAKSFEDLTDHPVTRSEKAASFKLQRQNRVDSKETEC
GRIN3A LBD mod: modulates the human NR3A ligand-binding domain; actives 2.5% (n = 340,000); NR3A LBD differential scanning fluorimetry, Tm shift; 0% = protein alone, 100% = glycine-bound protein; AID 1259313; Tm shift relative to glycine control, % at 25 µM;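 active means melting temperature shift of at least 10% of the positive control shift, at one fixed dose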
MT1-MMP act inh: MT1-MMP (human) activation inhibition | actives 0.061% (n = 360,000) | HT1080 RFP-PRO-GFP cells, GFP/RFP ratio fluorescence, overnight; percent of plate control window, DMSO zero | GFP/RFP ratio change, % at 20 µM | P50281;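 active means GFP/RFP ratio change of at least 30% with cell ATP level not reduced by more than half and red fluorescence within 50% of control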
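Assay system: RFP-PRO-GFP reporter HT1080 cells; read-out basis: GFP/RFP fluorescence ratio; benchmarks: DMSO wells and RFP-L50D-GFP cells; doses: 20 µM single dose, 1% DMSO; schedule: overnight cell settling, then overnight compound exposure, 37 °C, 5% CO2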
MPTP inh: inhibitors of mitochondrial permeability transition pore | actives 1.4% (n = 360,000) | inhibition, % at 10 µM | isolated mouse mitochondria, Ca2+ swelling absorbance, 30 min | AID 602449;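 active means inhibition of 50% or more, scaled per plate between neutral and stimulator controls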
SKN-1 inh: C. elegans SKN-1 inhibition | AID 624304 | actives 0.49% (n = 360,000) | inhibition, % at 21.8 µM | C. elegans VP596 Pgst-4::GFP/RFP ratio, acrylamide-induced, 24 h;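 active means interference check ratio from 0.5 to 1.5 plus GFP to RFP signal ratio inhibition reaching or exceeding a fixed threshold, cut at about 30% in these data, passing the limit was not always enough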
ADAM10 inh: inhibits human ADAM10 | inhibition, % at 7 µM | recombinant ADAM10, EDANS/DABCYL FRET peptide cleavage, 3 h | O14672 | actives 0.62% (n = 370,000);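 active means inhibition above a per-campaign cutoff equal to the mean of compounds falling between control-based bounds plus 3 SD, cut at about 20% in these data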
ADAM10 confirm: confirmation of inhibitors of human ADAM10; shares compounds with ADAM10 inh; ADAM10 QFRET peptide cleavage, EDANS fluorescence; inhibition, % at 6.95 µM; actives 1% (n = 2,100); AID 743208;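 active means inhibition above about 20% chosen separately for each screening run, limit read from the data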
ADAM17 counter: ADAM17 inhibition, counter-screen for ADAM10 exosite hits; actives 0.5% (n = 2,100); inhibition, % at 6.95 µM; ADAM17 QFRET peptide cleavage, EDANS fluorescence; shares compounds with ADAM10 inh; AID 743214;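 active means mean triplicate inhibition above the solvent-only control wells' mean plus 3 SD, cut at about 12% in these data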
Hits are given with their value; 0 = inactive; - = no result shown.

SMILES | ADAM17 inh | GRIN3A LBD mod | MT1-MMP act inh | MPTP inh | SKN-1 inh | ADAM10 inh | ADAM10 confirm | ADAM17 counter
Cc1ccc(-n2nnnc2-c2ccccc2)cc1 | 0 | 0 | 0 | 0 | 0 | 0 | - | -
COc1ccc(OC)c(NC(=O)CSc2nnc(C3CCCCC3)o2)c1 | 0 | 0 | 0 | 0 | 0 | 0 | - | -
Cc1cc(=O)oc2c(CN3CCOCC3)c(O)ccc12 | 0 | 0 | 0 | 0 | 0 | 0 | - | -
O=C(Nc1ccc(F)cc1)c1cc(Cl)sc1Cl | 0 | 0 | 0 | 0 | 0 | 0 | - | -
C=CCC[C@@H](Cc1ccc(F)cc1)C(=O)OC[C@H](Cc1c[nH]c2ccccc12)NC(=O)[C@H](CC=C)CC(=O)NCCO | 0 | 0 | 0 | 0 | 0 | 22.0 | 0 | 0
CCc1ccccc1N(CC(=O)NCc1ccco1)C(=O)CCC(=O)Nc1nccs1 | 0 | 0 | 0 | 0 | 0 | 88 | 0 | 0
Clc1ccccc1CSc1nncn1NC/C=C/c1ccccc1 | 0 | 0 | 0 | 0 | 0 | 20 | 0 | 0
COc1ccc(Cn2cc(COC(=O)N3CCOCC3)nn2)cc1 | 0 | - | - | - | - | 0 | - | -
Cc1cccc(NC(=O)c2ccc(C3SCC(=O)N3CCc3ccccc3)cc2)c1C (configuration not stated) | 0 | 0 | 0 | 0 | 0 | 21.5 | 0 | 0
CN1CCN(C2Cc3cc(Cl)ccc3Sc3cc(F)ccc32)CC1 (configuration not stated) | 0 | 0 | 0 | 0 | 0 | 0 | - | -
Cc1nc(N)nc(N)c1Oc1ccc(Cl)cc1 | 0 | 0 | 0 | 0 | 0 | 0 | - | -
CCNS(=O)(=O)c1ccc(CCC(=O)Nc2ccc3c(c2)OCO3)cc1 | 0 | 0 | 0 | 0 | 0 | 0 | - | -
COc1ccccc1CNC(=O)C1CC(c2cccc([N+](=O)[O-])c2)=NO1 (configuration not stated) | 0 | 0 | 0 | 0 | 0 | 0 | - | -
Cc1cccc(C(=O)NN2C(=O)C3C(c4ccccc4)C=CC(c4ccccc4)C3C2=O)c1 (configuration not stated) | 0 | 0 | 0 | 0 | 0 | 19.8 | 0 | 0
O=C(Oc1cccc2c(O)cccc12)c1ccccc1 | 0 | 0 | 0 | 0 | 0 | 23 | 0 | 0
CCNC(=O)NC(=O)C(C)OC(=O)c1ccc(-n2nc(SC)sc2=S)cc1 (configuration not stated) | 0 | 0 | 0 | 0 | 0 | 22 | 0 | 0
COc1cc(NC(=O)C(OC(=O)CNC(=O)c2ccccc2)c2ccccc2)cc(C(F)(F)F)c1 (configuration not stated) | 14.9 | - | - | - | - | 28.6 | 0 | 0
O=C(COc1ccc2c(c1)oc(=O)c1ccccc12)N[C@@H](Cc1ccccc1)C(=O)O | 0 | 0 | 0 | 0 | 0 | 0 | - | -
Cc1ccc(S(=O)(=O)N(CCC(=O)Nc2ccc(OC(F)(F)F)cc2)c2ccccc2)cc1 | 0 | 0 | 0 | 0 | 0 | 21 | 0 | 0
C=CCC[C@@H](Cc1ccc(F)cc1)C(=O)OC[C@@H]1CCCN1C(=O)[C@@H](CC=C)CC(=O)N(CCO)Cc1ccccc1 | 0 | 0 | 0 | 0 | 0 | 21.2 | 0 | 0
O=C(O)C1CCN(S(=O)(=O)c2cccs2)CC1 | 0 | 0 | 0 | 0 | 0 | 0 | - | -
O=C(CSCc1ccccc1Cl)NN=C1CCCCCC1 | 0 | 0 | 0 | 0 | 0 | 20.1 | 0 | 0
Cc1ccc(NC(=O)c2c(C(F)(F)F)nn(C)c2SCc2ccc(Cl)cc2)cc1C | 0 | 0 | 0 | 0 | 0 | 0 | - | -
COc1ccc(NS(=O)(=O)c2cccc(N3CC(O)=C(c4ccccc4)C3=N)c2)cc1 | 0 | 0 | 0 | 0 | 0 | 65.3 | 0 | 0
Cc1cccc(OCC(=O)Nc2ccc3oc(=O)ccc3c2)c1 | 0 | 0 | 0 | 0 | 0 | 0 | - | -
SMILES | ADAM17 inh | GRIN3A LBD mod | MT1-MMP act inh | MPTP inh | SKN-1 inh | ADAM10 inh | ADAM10 confirm | ADAM17 counter
Cc1ccc(CNC(=O)c2cccc3c2C(=O)c2ccc(N4CCCCC4)cc2S3(=O)=O)cc1 | 0 | 0 | 0 | 0 | 0 | 21 | 0 | 0
N#CCC(CNc1ncc(C(F)(F)F)cc1Cl)OC(=O)c1cccc([N+](=O)[O-])c1 (configuration not stated) | 0 | 0 | 0 | 0 | 0 | 21 | 0 | 0
COc1ccc(Cl)cc1NC(=O)C(C)OC(=O)c1ccc(NS(=O)(=O)c2ccc3[nH]c(=O)[nH]c3c2)cc1 (configuration not stated) | 0 | 18.1 | 0 | 0 | 0 | 21.8 | 0 | 0
COc1ccc(Cl)cc1NC(=O)CN(C)C(=O)c1sc2ccccc2c1Cl | 0 | 0 | 0 | 0 | 0 | 24 | 0 | 0
Cc1ccc(SCCNC(=O)c2ccc(C)c(S(=O)(=O)Nc3ccccc3C)c2)cc1 | 0 | 0 | 0 | 0 | 0 | 21 | 0 | 0
O=C(NNC(=S)Nc1ccc(Cl)cc1Cl)c1cccnc1 | 0 | 0 | 0 | 0 | 0 | 0 | - | -
O=C(CN(C(=O)CCC(=O)Nc1nccs1)c1cccc(F)c1)NCc1ccc2c(c1)OCO2 | 0 | 0 | 0 | 0 | 0 | 0 | - | -
O=C1CN(C(=O)c2ccccc2F)C(c2ccccc2)c2cc(F)ccc2N1 (configuration not stated) | 0 | 0 | 0 | 0 | 0 | 0 | - | -
O=C(CSc1cn[nH]n1)Nc1nc2ccccc2s1 | 0 | 0 | 0 | 0 | 0 | 20 | 0 | 0
CCC(C)N1C(=O)CCC1C(=O)NCCc1ccc(Cl)cc1 (configuration not stated) | 0 | 0 | 0 | 0 | 0 | 0 | - | -
COCCCN1C(=O)C(CC(=O)NCc2cccc3ccccc23)CC(C(=O)N2CCOCC2)=C1C (configuration not stated) | 0 | - | 0 | 0 | 0 | 0 | - | -
CN(C)c1ccc(NS(=O)(=O)c2ccc(-c3csnn3)cc2)cc1 | 0 | 0 | 0 | 0 | 0 | 25 | 0 | 0
COc1ccc(Cl)cc1NC(=O)CN(C)C(=O)CN1C(=O)NC(C)(c2ccc3ccccc3c2)C1=O (configuration not stated) | 0 | 0 | 0 | 0 | 0 | 27 | 0 | 0
COc1ccc(C)cc1NC(=O)C1CC(=O)N(CCc2ccc(F)cc2)C1 (configuration not stated) | 0 | 0 | 0 | 0 | 0 | 0 | - | -
O=C(O)Cn1cc(/C=C2/SC(=O)N(CC(=O)N3CCCCCC3)C2=O)c2ccccc21 | 0 | 0 | - | - | - | 0 | - | -
CC(C)n1cc(/C=N\NC(=O)c2cc3c(ccc4ccccc43)o2)c2ccccc21 | 0 | 0 | 0 | 0 | 0 | 0 | - | -
Cc1oc2ccccc2c1CC(=O)NCCCN(C)C | 0 | 0 | 0 | 0 | 0 | 0 | - | -
